# Data as given in ChEMBL document CHEMBL3627669, “Wittig derivatization of sesquiterpenoid polygodial leads to cytostatic agents with activity against drug resistant cancer cells and capable of pyrrolylation of primary amines” (2015).
# Activity calls are given as the source filed them. The calls are words filed in the database; no cut-off is given here.
# Tests used:
# [1] = Cytotoxicity against human MES-SA cells assessed as growth inhibition incubated for 48 hrs by MTT assay; assay type: functional
# In short: (§1)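 MTT assay on MES-SA and MES-SA/Dx5 uterine sarcoma cells in RPMI-1640 with 10% FBS. Dx5 cells were selected by stepwise doxorubicin exposure from 100 to 500 nM and maintained in 500 nM doxorubicin. Cells treated 48 h. GI50 is the concentration reducing viability 50% relative to DMSO control, from two independent experiments with 4 replicates each.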
# [2] = Cytotoxicity against human MES-SA/Dx5 cells assessed as growth inhibition incubated for 48 hrs by MTT assay; assay type: functional; details: MES-SA/Dx5, 48 h; in short: as §1
# Glioma cell [3] = assay: Cytotoxicity against cdkn2a/TRPV1 doubly deficient PDGFB amplified mouse neurosphere glioma cells using bis-AAF-R110 as substrate at 10 uM preincubated for 24 hrs followed by substrate addition measured after 2 hrs by fluorescence analysis; assay type: functional, cell-based
# In short: (§2)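 Primary glioma neurosphere cultures were plated at 0.015×10^6 cells/well (5 replicates) in phenol red-free DMEM-F12. Cells were mixed with bis-AAF-R110 and incubated 2 h at 37 °C, with fluorescence read at 485/520 nm. Signal was blank-subtracted and expressed as fold change over vehicle (mean ± SD, two independent experiments).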
# Glioma cell [4] = assay: Cytotoxicity against cdkn2a-deficient EGFRvIII amplified mouse neurosphere glioma cells using bis-AAF-R110 as substrate at 10 uM preincubated for 24 hrs followed by substrate addition measured after 2 hrs by fluorescence analysis; assay type: functional, cell-based; in short: as §2
# Glioma cell [5] = assay: Cytotoxicity against cdkn2a-deficient mouse neurosphere glioma cells at 10 uM after 24 hrs; assay type: functional, cell-based; in short: as §2
# [6] = Cytotoxicity against human U373 cells assessed as growth inhibition incubated for 72 hrs by MTT assay; assay type: functional, U-373MG ATCC; details: U373 MG
# In short: (§3)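 MTT assay. Stocks of 100 or 50 mM in DMSO. Cells seeded at line-dependent density, grown 24–72 h, then treated across […] for 72 h. Negative control 0.1% DMSO, positive control 1 μM phenylarsine oxide. GI50 is the concentration reducing viability 50% relative to control, averaged over experiments each run in sextuplicate.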
# SK-MEL-28 = assay: Cytotoxicity against human SK-MEL-28 cells assessed as growth inhibition incubated for 72 hrs by MTT assay; assay type: functional; details: SK-MEL-28, 72 h; in short: as §3
# MCF7 = assay: Cytotoxicity against human MCF7 cells assessed as growth inhibition incubated for 72 hrs by MTT assay; assay type: functional; details: MCF7, 72 h; in short: as §3
# U-373MG ATCC [7] = assay: Cytotostatic activity on human U373 cells assessed as change in cell morphology at 100 uM after 72 hrs by videomicroscopic analysis; assay type: functional, cell-based
# A549 = assay: Cytotoxicity against human A549 cells assessed as growth inhibition incubated for 72 hrs by MTT assay; assay type: functional; details: A549, 72 h; in short: as §3
# U-373MG ATCC [8] = assay: Cytotoxicity against human U373 cells assessed as necrotic and late apoptotic cells at 100 uM after 72 hrs by Trypan blue assay; assay type: functional, cell-based
# In short: (§4)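 U373 cells treated 72 h, stained with trypan blue and imaged. Cells were then fixed with ice-cold methanol and restained as an internal positive control. Single experiment in triplicate.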
# [9] = biological target: Transient receptor potential cation channel subfamily V member 1 (Homo sapiens) (UniProt Q8NER1); assay: Activity at TRPV1 in human MDA-MB--231 cells assessed as transient and synchronous increase in cytosolic Ca2+ level at 80 uM by FURA2-based fluorescence imaging analysis; assay type: cell-based
# [10] = Cytotoxicity against human Hs683 cells assessed as growth inhibition incubated for 72 hrs by MTT assay; assay type: functional; details: Hs 683, 72 h; in short: as §3
# [11] = biological target: Transient receptor potential cation channel subfamily V member 1 (Rattus norvegicus) (UniProt O35433); assay: Displacement of [3H]-RTX from vanilloid site of TRPV1 receptor in rat spinal cord at 10 uM incubated for 60 mins by scintillation counting analysis
# In short: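 Rat spinal cord homogenized in buffer A (pH 7.4, HEPES/sucrose salts). Membranes collected from a 35,000g spin. Binding run with 0.5 mg/mL membranes, 0.25 mg/mL BSA, 2 nM [3H]-RTX, and compound at 10 μM, for 60 min at 37 °C. Nonspecific binding defined with 100 μM unlabeled RTX. Reaction stopped on ice with α1-acid glycoprotein, then centrifuged and the pellet counted by scintillation. Result is % specific binding, mean ± SEM of 3 experiments.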
# [12] = biological target: Transient receptor potential cation channel subfamily V member 1 (Homo sapiens) (UniProt Q8NER1); assay: Activity at TRPV1 in human MDA-MB--231 cells assessed as transient and synchronous increase in cytosolic Ca2+ level at 80 uM in presence of TRPV1 blocker capsazepine by FURA2-based fluorescence imaging analysis; assay type: cell-based
# SCC-4 = assay: Cytotoxicity against docetaxel-resistant human SCC4 cells assessed as growth inhibition; assay type: functional, cell-based
# U-373MG ATCC [13] = assay: Cytotostatic activity on human U373 cells assessed as change in cell morphology at 25 uM after 72 hrs by videomicroscopic analysis; assay type: functional, cell-based
# Glioma cell [14] = assay: Cytotoxicity against cdkn2a/TRPV1 doubly deficient PDGFB amplified mouse neurosphere glioma cells using bis-AAF-R110 as substrate at 20 uM preincubated for 24 hrs followed by substrate addition measured after 2 hrs by fluorescence analysis; assay type: functional, cell-based
# In short: (§5)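 GBM neurosphere primary cultures carrying cdkn2a deletion with PDGFB or EGFRvIII amplification. Plated at 0.015×10^6 cells/well, 5 replicates per condition, in DMEM-F12 without phenol red. Cell suspension then mixed with bis-AAF-R110 substrate for 2 h at 37 °C and fluorescence read at 485/520 nm. After blank subtraction, signals were normalized to vehicle (=1) to give fold relative cytotoxicity. Mean ± SD of two independent experiments.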
# SCC-25 = assay: Cytotoxicity against cisplatin-resistant human SCC25 cells assessed as growth inhibition; assay type: functional, cell-based
# Glioma cell [15] = assay: Cytotoxicity against cdkn2a-deficient EGFRvIII amplified mouse neurosphere glioma cells using bis-AAF-R110 as substrate at 20 uM preincubated for 24 hrs followed by substrate addition measured after 2 hrs by fluorescence analysis; assay type: functional, cell-based; in short: as §5
# PC-3 = assay: Cytotoxicity against docetaxel-resistant human PC3 cells assessed as growth inhibition; assay type: functional, cell-based
# [16] = biological target: Transient receptor potential cation channel subfamily V member 1 (Homo sapiens) (UniProt Q8NER1); assay: Activity at TRPV1 in human MDA-MB--231 cells assessed as sustained and asynchronous increase in cytosolic Ca2+ level at 20 uM by FURA2-based fluorescence imaging analysis; assay type: cell-based
# Glioma cell [17] = assay: Cytotoxicity against cdkn2a-deficient mouse neurosphere glioma cells at 20 uM after 24 hrs; assay type: functional, cell-based
# U-373MG ATCC [18] = assay: Cytotostatic activity on human U373 cells assessed as change in cell morphology at 35 uM after 72 hrs by videomicroscopic analysis; assay type: functional, cell-based
# U-373MG ATCC [19] = assay: Cytotoxicity against human U373 cells assessed as necrotic and late apoptotic cells at 35 uM after 72 hrs by Trypan blue assay; assay type: functional, cell-based; in short: as §4
# Sequence of Transient receptor potential cation channel subfamily V member 1 (Homo sapiens) (Q8NER1 whole entry): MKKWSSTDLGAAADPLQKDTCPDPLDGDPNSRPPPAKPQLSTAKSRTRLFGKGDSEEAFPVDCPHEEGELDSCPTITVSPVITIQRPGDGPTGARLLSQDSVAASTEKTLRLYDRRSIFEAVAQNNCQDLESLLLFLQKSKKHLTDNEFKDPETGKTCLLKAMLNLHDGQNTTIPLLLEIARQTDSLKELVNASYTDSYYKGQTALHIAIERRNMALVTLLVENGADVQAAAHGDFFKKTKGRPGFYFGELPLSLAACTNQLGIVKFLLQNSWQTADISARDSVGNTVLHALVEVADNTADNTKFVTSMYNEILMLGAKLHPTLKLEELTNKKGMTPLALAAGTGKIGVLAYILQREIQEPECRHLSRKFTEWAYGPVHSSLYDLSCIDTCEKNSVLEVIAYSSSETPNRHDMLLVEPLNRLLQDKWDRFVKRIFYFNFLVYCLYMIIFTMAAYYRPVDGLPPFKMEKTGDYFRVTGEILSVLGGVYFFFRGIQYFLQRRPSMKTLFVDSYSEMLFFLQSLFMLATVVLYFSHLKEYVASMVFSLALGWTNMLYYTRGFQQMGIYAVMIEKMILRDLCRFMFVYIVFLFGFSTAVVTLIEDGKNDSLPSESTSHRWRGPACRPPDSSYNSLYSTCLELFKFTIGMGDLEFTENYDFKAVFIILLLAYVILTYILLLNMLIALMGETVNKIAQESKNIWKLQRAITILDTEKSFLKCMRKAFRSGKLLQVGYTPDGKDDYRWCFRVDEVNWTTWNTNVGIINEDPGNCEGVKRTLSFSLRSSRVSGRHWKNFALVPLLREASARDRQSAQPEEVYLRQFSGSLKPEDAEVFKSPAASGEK
# Sequence of Transient receptor potential cation channel subfamily V member 1 (Rattus norvegicus) (O35433 whole entry): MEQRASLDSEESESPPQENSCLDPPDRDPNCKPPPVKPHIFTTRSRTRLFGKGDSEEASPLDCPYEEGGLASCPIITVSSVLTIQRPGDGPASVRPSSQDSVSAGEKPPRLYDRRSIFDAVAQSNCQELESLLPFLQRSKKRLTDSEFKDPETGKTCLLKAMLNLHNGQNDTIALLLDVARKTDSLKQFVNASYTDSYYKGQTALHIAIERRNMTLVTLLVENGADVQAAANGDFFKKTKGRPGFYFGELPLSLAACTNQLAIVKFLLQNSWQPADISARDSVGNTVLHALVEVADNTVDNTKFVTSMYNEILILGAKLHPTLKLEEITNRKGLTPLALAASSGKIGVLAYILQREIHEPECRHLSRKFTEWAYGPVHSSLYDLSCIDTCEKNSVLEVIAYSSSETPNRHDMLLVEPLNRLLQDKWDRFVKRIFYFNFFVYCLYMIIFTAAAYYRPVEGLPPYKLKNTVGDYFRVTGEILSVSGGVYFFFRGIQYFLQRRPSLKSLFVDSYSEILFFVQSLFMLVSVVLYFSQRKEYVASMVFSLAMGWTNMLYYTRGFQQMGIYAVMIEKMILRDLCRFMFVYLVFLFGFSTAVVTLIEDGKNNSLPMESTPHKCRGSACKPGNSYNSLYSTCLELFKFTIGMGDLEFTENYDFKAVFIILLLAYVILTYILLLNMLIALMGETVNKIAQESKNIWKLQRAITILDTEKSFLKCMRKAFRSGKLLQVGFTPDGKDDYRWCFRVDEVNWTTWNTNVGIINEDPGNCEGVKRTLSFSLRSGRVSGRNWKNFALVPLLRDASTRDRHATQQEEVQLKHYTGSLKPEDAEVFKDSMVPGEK
Structure (SMILES),GI50 [6] [µM],GI50 (SK-MEL-28) [µM],GI50 (MCF7) [µM],GI50 (A549) [µM],GI50 [10] [µM],also measured
CC[C@]1(O)C[C@@H]2CN(CCc3c([nH]c4ccccc34)[C@@](C(=O)OC)(c3cc4c(cc3OC)N(C)[C@H]3[C@@](O)(C(=O)OC)[C@H](OC(C)=O)[C@]5(CC)C=CCN6CC[C@]43[C@@H]65)C2)C1 [VINBLASTINE],–,–,–,–,–,GI50 [1]: 0.006 µM; GI50 [2]: 5 µM
C=C(C)[C@@H]1CCC(C)=C[C@H]1c1c(O)cc(CCCCC)cc1O,–,–,–,–,–,growth inhibition (GI) (Glioma cell [3]): inactive; growth inhibition (GI) (Glioma cell [4]): Active; growth inhibition (GI) (Glioma cell [5]): Active
CC1(C)CCC[C@]2(C)[C@@H](C=O)C(C=O)=CC[C@@H]12 [POLYGODIAL],> 100,65,75,90,95,Activity (U-373MG ATCC [7]): inactive; Activity (U-373MG ATCC [8]): Active; Activity [9]: Active; inhibition [11]: 76%; Activity [12]: inactive
CCOC(=O)/C=C/C1=CC[C@H]2C(C)(C)CCC[C@]2(C)[C@H]1C=O,37,29,30,25,29,–
CC1(C)CCC[C@]2(C)[C@@H](C=O)C(/C=C/C(=O)OCc3ccccc3)=CC[C@@H]12,39,39,27,28,31,–
CCOC(=O)/C(C)=C/C1=CC[C@H]2C(C)(C)CCC[C@]2(C)[C@H]1C=O,37,37,27,26,28,–
COC(=O)/C=C/C=C/C1=CC[C@H]2C(C)(C)CCC[C@]2(C)[C@H]1C=O,27,25,31,29,12,–
COC(=O)/C=C/C1=CC[C@H]2C(C)(C)CCC[C@]2(C)[C@H]1C=O,22,27,7,21,24,GI50 [1]: 40 µM; growth inhibition (GI) (SCC-4): Active; Activity (U-373MG ATCC [13]): Active; growth inhibition (GI) (Glioma cell [14]): Active; growth inhibition (GI) (SCC-25): Active; growth inhibition (GI) (Glioma cell [15]): Active; growth inhibition (GI) (PC-3): Active; Activity [16]: Active; GI50 [2]: 45 µM; growth inhibition (GI) (Glioma cell [17]): Active; Activity [11]: inactive
C#CCCCOC(=O)/C=C/C1=CC[C@H]2C(C)(C)CCC[C@]2(C)[C@H]1C=O,35,36,30,30,33,Activity (U-373MG ATCC [18]): Active; Activity (U-373MG ATCC [19]): inactive
CC(C)(C)OC(=O)/C=C/C1=CC[C@H]2C(C)(C)CCC[C@]2(C)[C@H]1C=O,40,41,32,29,29,–
CC(=O)O[C@H]1C(=O)[C@@]2(C)[C@H]([C@H](OC(=O)c3ccccc3)[C@]3(O)C[C@H](OC(=O)[C@H](O)[C@@H](NC(=O)c4ccccc4)c4ccccc4)C(C)=C1C3(C)C)[C@]1(OC(C)=O)CO[C@@H]1C[C@@H]2O [PACLITAXEL],–,–,–,–,–,GI50 [1]: 0.007 µM; GI50 [2]: 10 µM
CC1(C)CCC[C@]2(C)[C@@H](C=O)C(/C=C/C#N)=CC[C@@H]12,36,42,31,27,28,–
CC(=O)/C=C/C1=CC[C@H]2C(C)(C)CCC[C@]2(C)[C@H]1C=O,25,28,20,24,22,–
